The source of these data is ChEMBL document CHEMBL1140037, “Effect of cathepsin K inhibitors on bone resorption” (J Med Chem, 2008).

Data set [1] concerns the target T1, Cathepsin K (Homo sapiens, UniProt P43235).
T1 sequence (P43235 whole entry): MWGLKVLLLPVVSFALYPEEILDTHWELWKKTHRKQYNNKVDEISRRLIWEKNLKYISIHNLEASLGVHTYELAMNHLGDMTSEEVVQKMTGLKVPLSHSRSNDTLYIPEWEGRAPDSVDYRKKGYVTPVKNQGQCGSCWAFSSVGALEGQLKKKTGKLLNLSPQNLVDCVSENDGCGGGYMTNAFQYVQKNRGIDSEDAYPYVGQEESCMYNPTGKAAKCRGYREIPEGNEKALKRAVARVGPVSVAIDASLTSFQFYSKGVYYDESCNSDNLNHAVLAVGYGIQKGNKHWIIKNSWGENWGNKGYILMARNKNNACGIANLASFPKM
The experiment in a line: Inhibition of human recombinant cathepsin K by fluorescence assay. The procedure, abridged: (§1)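 Recombinant human cathepsins K, L and S, inhibition read in a fluorescence assay; IC50 values reported.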

Data set [2] is described as follows: Drug level in Sprague-Dawley rat bone marrow at 100 mg/kg/day, po for 11 days measured on 25 hrs after final administration. Further details: route oral. Format: ADME, organism-based. The following applies: read-out: Drug uptake. In a few lines: (§2)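 Rats dosed orally with 100 mg/kg once daily for 11 days. Compound concentration in bone marrow and serum measured 25 h after the final dose on day 11. BM/serum ratio calculated from the two concentrations.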

Data set [3] is described as follows: Plasma clearance in Sprague-Dawley rat at 4 umol/mL/kg, iv. In kind it is ADME, organism-based. The procedure, abridged: (§3)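 Male Sprague-Dawley rats, cassette dosing, iv and oral. Plasma levels by LC-MS/MS. Half-life is the noncompartmental terminal elimination estimate. Clearance, steady-state volume of distribution and bioavailability derived from the profiles.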

The subject of data set [4] is Rattus norvegicus. The experiment in a line: Antibone resorptive activity in Sprague-Dawley rat assessed as inhibition of cathepsin K-mediated C-terminal telopeptidase of type 1 collagen degradation at 100 mg/kg/day, po for 11 days measured on 24 hrs after final administration by RatLaps ELISA. Format: functional. Also on record: scale not given: the % may be the effect or the level left. In a few lines:
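Intact rats dosed orally with 100 mg/kg once daily for 11 days. Urine collected for 24 h after the final dose on day 11; CTx measured by RatLaps ELISA. Inhibition expressed as percentage of vehicle-treated controls.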
Background: An ELISA detects its analyte on a solid surface through an enzyme-linked reagent.

Data set [5] is described as follows: Ratio of drug level in bone marrow to serum in po dosed Sprague-Dawley rat. Format: ADME, organism-based. As to conditions: in vivo. The procedure, abridged: as §2
A short description of data set [6]: Drug level in Sprague-Dawley rat serum at 100 mg/kg/day, po for 11 days measured on 25 hrs after final administration. Format: ADME, organism-based. Also on record: route oral. As to conditions: read-out: Drug uptake. In a few lines: as §2
Data set [7] deals with Cathepsin S (Homo sapiens, UniProt P25774). The data set can be described thus: Inhibition of human recombinant cathepsin S by fluorescence assay. In a few lines:
as §1

The nature of data set [8]: Volume of distribution at steady state in Sprague-Dawley rat at 4 umol/mL/kg, iv. In kind it is ADME, organism-based. As to conditions: in vivo, read-out: Vdss. The procedure, abridged: as §3
A short description of data set [9]: (§4) Bioavailability in Sprague-Dawley rat at 10 umol/5 mL/kg, po. As to conditions: Sprague-Dawley, in vivo, 10 umol/5 mL/kg. Format: ADME, organism-based. In a few lines:
as §3

The nature of data set [10]: Half life in Sprague-Dawley rat at 4 umol/mL/kg, iv. As to conditions: in vivo. In kind it is ADME, organism-based. In a few lines:
as §3

The target in data set [11] is Procathepsin L (Homo sapiens, UniProt P07711). The data set can be described thus: Inhibition of human recombinant cathepsin L by fluorescence assay. In a few lines: as §1
The target of data set [12] is T2, Cathepsin K (Rattus norvegicus, UniProt O35186).
T2 sequence (O35186 whole entry): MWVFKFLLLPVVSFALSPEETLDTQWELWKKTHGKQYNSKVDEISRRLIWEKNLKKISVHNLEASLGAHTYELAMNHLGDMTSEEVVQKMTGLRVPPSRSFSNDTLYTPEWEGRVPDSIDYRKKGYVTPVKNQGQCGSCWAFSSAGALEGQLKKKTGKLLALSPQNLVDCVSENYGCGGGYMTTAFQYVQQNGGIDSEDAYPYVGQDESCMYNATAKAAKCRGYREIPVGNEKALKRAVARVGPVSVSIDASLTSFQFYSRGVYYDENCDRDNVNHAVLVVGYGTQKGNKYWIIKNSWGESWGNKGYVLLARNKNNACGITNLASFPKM
The experiment in a line: Inhibition of rat recombinant cathepsin K expressed in Sf21 cells by fluorescence assay.

Data set [13] deals with Cynomolgus monkey. The data set can be described thus: Antibone resorptive activity in cynomolgus monkey assessed as reduction of C-terminal telopeptidase of type 1 collagen degradation at 2 mg/kg/day, po measured before 8 hrs after 7 days of administration by CrossLaps ELISA. Format: functional, organism-based. As to conditions: Macaca fascicularis. In a few lines: (§5)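 Cynomolgus monkeys given 2 mg/kg orally once daily for 14 days. CTx measured by CrossLaps ELISA before and 8 h after dosing on day 1 and on days 7 and 14, and at 24 h after the first dose. Vehicle group run in parallel to allow for daily CTx fluctuation. Means and SEM, n = 4, 5; t-test against vehicle control.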

Data set [14] can be described thus: Bioavailability in Sprague-Dawley rat at 3 mg/5 mL/kg, po. As to conditions: in vivo. In kind it is ADME, organism-based.
The test system of data set [15] is Cynomolgus monkey. The experiment in a line: Antibone resorptive activity in cynomolgus monkey assessed as reduction of C-terminal telopeptidase of type 1 collagen degradation at 2 mg/kg/day, po measured after 8 hrs after 7 days of administration by CrossLaps ELISA. Format: functional, organism-based. The following applies: Macaca fascicularis. In a few lines:
as §5

Data set [16] has as its system Cynomolgus monkey. The data set can be described thus: Antibone resorptive activity in cynomolgus monkey assessed as reduction of C-terminal telopeptidase of type 1 collagen degradation at 2 mg/kg/day, po measured after 24 hrs after first administration by CrossLaps ELISA. Format: functional, organism-based. The following applies: Macaca fascicularis. The procedure, abridged:
as §5

A short description of data set [17]: Volume of distribution at steady state in Sprague-Dawley rat at 1 mg/mL/kg, iv. The following applies: in vivo, read-out: Vdss. In kind it is ADME, organism-based.
Data set [18] is described as follows: Half life in Sprague-Dawley rat at 1 mg/mL/kg, iv. In kind it is ADME, organism-based. As to conditions: in vivo.
Data set [19] concerns Cynomolgus monkey. The experiment in a line: Antibone resorptive activity in cynomolgus monkey assessed as reduction of cathepsin K-mediated C-terminal telopeptidase of type 1 collagen degradation at 2 mg/kg/day, po measured after 8 hrs after 14 days of administration by CrossLaps ELISA. In kind it is functional, organism-based. The following applies: Macaca fascicularis. The procedure, abridged:
as §5

Data set [20] deals with Cynomolgus monkey. The data set can be described thus: Antibone resorptive activity in cynomolgus monkey assessed as reduction of C-terminal telopeptidase of type 1 collagen degradation at 2 mg/kg/day, po measured before 8 hrs after 14 days of administration by CrossLaps ELISA. Format: functional, organism-based. As to conditions: Macaca fascicularis. In a few lines:
as §5

Data set [21] relates to Cynomolgus monkey. The experiment in a line: Toxicity in cynomolgus monkey at 2 mg/kg/day, po for 14 days. Format: organism-based, Macaca fascicularis. Also on record: route oral. The following applies: in vivo, 336 h.
Data set [22] deals with Cynomolgus monkey. The experiment in a line: Antibone resorptive activity in cynomolgus monkey assessed as reduction of C-terminal telopeptidase of type 1 collagen degradation at 2 mg/kg/day, po measured before 8 hrs after first administration by CrossLaps ELISA. The following applies: Macaca fascicularis. In kind it is functional, organism-based. The procedure, abridged: as §5

A short description of data set [23]: Plasma clearance in Sprague-Dawley rat at 1 mg/mL/kg, iv. Format: ADME, organism-based.
Data set [24] concerns Rattus norvegicus. The description is as §4. Format: ADME, organism-based. As to conditions: in vivo. In a few lines: as §3

Molecules are shown by their SMILES. Calls of active or inactive are those of the source. No cut-off for these calls is given here. Bounds are passed on as bounds.

A word on the IC50: it is the midpoint of a concentration-inhibition curve. The clearance is the volume of plasma or blood freed of the substance per unit of time. In general, half-life refers to the time in which the quantity being followed falls by half.

Chain of Cathepsin S (P25774 whole entry): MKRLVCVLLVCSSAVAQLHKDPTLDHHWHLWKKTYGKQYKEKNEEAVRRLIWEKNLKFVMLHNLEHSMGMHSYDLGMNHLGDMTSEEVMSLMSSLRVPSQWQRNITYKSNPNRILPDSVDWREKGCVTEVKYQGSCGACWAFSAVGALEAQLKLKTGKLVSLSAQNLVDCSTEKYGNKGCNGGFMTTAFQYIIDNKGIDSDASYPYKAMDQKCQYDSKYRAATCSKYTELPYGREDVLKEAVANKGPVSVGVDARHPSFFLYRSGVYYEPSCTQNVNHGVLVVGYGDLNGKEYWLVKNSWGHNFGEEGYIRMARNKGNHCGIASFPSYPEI
Chain of Procathepsin L (P07711 whole entry): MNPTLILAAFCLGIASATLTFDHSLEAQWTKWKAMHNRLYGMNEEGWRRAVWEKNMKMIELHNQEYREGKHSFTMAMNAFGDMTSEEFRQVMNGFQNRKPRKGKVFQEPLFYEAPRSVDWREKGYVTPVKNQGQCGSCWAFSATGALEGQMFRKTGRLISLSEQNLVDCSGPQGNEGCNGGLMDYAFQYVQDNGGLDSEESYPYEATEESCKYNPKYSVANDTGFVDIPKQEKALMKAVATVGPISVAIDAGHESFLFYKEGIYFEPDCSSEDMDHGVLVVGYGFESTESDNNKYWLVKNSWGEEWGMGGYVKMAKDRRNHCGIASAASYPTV

In the case of `CC(C)(C)Cn1c(CN2CCC3(CC2)NC(=O)NC3=O)cc2cnc(C#N)nc21`, the figures for the IC50 in data set [1], in data set [7] and in [11] were less than 1 nM, greater than 1000 nM and greater than 1000 nM, respectively. Also, the concentration at 25 h in [2] was 381 nM; in data set [6], 557 nM. Moreover, in [3], the clearance was 78.3 mL/min/kg. In addition, the Activity in data set [4] is given as -7.9%. Further, the Drug uptake in [5] was determined as 0.7. The Vd in [8] is 5.9 L/kg. Further, the bioavailability in data set [9] turned out to be 42%. Moreover, in data set [10], the half-life was 1.6 h.
In the case of `CN1C(=O)NC2(CCN(Cc3cc4cnc(C#N)nc4n3CC(C)(C)C)CC2)C1=O`, the concentration at 25 h in data set [2] was 302 nM; in data set [6], 64 nM. Besides, the IC50 in data set [12] came out at 12 nM. Moreover, the clearance in data set [3] is 35 mL/min/kg. Moreover, the Activity in [4] is on record as 6.8%. Besides, in [5], the Drug uptake was found to be 4.7. The Vd in [8] was 4.3 L/kg. Also, the bioavailability in [9] amounted to 144%. Moreover, the half-life in data set [10] is 1.4 h.
Regarding `CC(C)(C)Cn1c(CN2C(=O)CC3(CCNCC3)C2=O)cc2cnc(C#N)nc21`, the concentration at 25 h in data set [2] was 33500 nM; in data set [6], 960 nM. Besides, in data set [12], the IC50 is 30 nM. Moreover, the result in [13], in data set [15], in data set [16], in data set [19], in [20] and in [22] was Active. Further, in data set [14], the bioavailability stood at 98%. Further, the values for the Activity in data set [4] and in [21] were 73.2% and “Non-toxic”, respectively. Besides, the Drug uptake in [5] was found to be 34.9. The Vd in data set [17] amounted to 97.2 L/kg. Besides, the half-life in [18] was 4.7 h. The compound also gave a clearance in data set [23] of 238 mL/min/kg.
Turning to `CCCN1CCC2(CC1)NC(=O)N(Cc1cc3cnc(C#N)nc3n1CC(C)(C)C)C2=O`, the concentration at 25 h came to 17600 nM in [2] and 133 nM in data set [6]. Besides, the IC50 in data set [12] turned out to be 27 nM. Moreover, the clearance in data set [3] was 85 mL/min/kg. Further, the Activity in [4] is recorded as 89.9%. Moreover, the Drug uptake in data set [5] came to 132. Also, the Vd in data set [8] amounted to 17.3 L/kg. The bioavailability in [9] worked out at 49%. The compound also had a half-life in data set [10] of 2.8 h.
With `COc1ccc2c(c1)C1(CCNCC1)C(=O)N2Cc1cc2cnc(C#N)nc2n1CC(C)(C)C`, the IC50 in data set [1] was less than 1 nM; in data set [12], 44 nM; in data set [7], greater than 1000 nM; in data set [11], greater than 1000 nM. For the same compound, the concentration at 25 h in [2] was 45800 nM; in data set [6], 288 nM. Further, in data set [14], the bioavailability was 29%. The Activity in data set [4] stood at 68%. Also, the Drug uptake in data set [5] was found to be 159. For the same compound, in [17], the Vd was found to be 73.6 L/kg. The half-life in [18] was 4.9 h. In data set [23], this compound gave a clearance of 182 mL/min/kg.
As for `CC(C)(C)Cn1c(CN2C(=O)C3(CCNCC3)c3cc(F)ccc32)cc2cnc(C#N)nc21`, the concentration at 25 h amounted to 119000 nM in [2] and 1200 nM in data set [6]. The IC50 in [12] worked out at 78 nM. For the same compound, the bioavailability in [14] is 36%. The Activity in [4] was 36.2%. Further, in data set [5], the Drug uptake stood at 99. Also, in data set [17], the Vd stood at 78.4 L/kg. Further, the half-life in data set [18] is 6.6 h. Further, in [23], the clearance was 132 mL/min/kg.
For the compound `CCCN1C(=O)NC2(CCN(Cc3cc4cnc(C#N)nc4n3CC(C)(C)C)CC2)C1=O`, the half-maximal inhibitory concentration (IC50) in [1] was less than 1 nM; in data set [7], greater than 1000 nM; in [11], greater than 1000 nM. Also, the concentration at 25 h in data set [2] was found to be 832 nM; in [6], 545 nM. In [3], the clearance was 45 mL/min/kg. In [4], the Activity was determined as 11.3%. For the same compound, in data set [5], the Drug uptake is 1.5. In [8], the Vd turned out to be 6.7 L/kg. The bioavailability in [9] came to 58%. This compound also gave a half-life in data set [10] of 1.9 h.
With `CC(C)(C)Cn1c(CN2C(=O)NC3(CCNCC3)C2=O)cc2cnc(C#N)nc21`, the IC50 is less than 1 nM in data set [1], 76 nM in [12], greater than 1000 nM in data set [7] and greater than 1000 nM in data set [11]. Besides, the clearance in data set [3] is 245 mL/min/kg. Also, in [8], the Vd amounted to 59.2 L/kg. The Activity result in [24] is on record as “Not Active”. In data set [10], this compound gave a half-life of 3.3 h.
